Activity calls are given as the source filed them. The rule behind the calls is not given here.
Tests used:
[1] = system: D1; assay: Immunostimulatory activity in C57BL/6 (H-2b) mouse D1 cells assessed as increase in IL-12p40 secretion at 30 pM to 30 nM after 24 hrs by ELISA/DC maturation assay; format: functional, cell-based
Outline: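 Cells were D1, a growth factor-dependent immature spleen-derived dendritic cell line from C57BL/6 (H-2b) mice. Compounds were titrated at 4 concentrations in complete IMDM, with about 40.000 cells per well. After 24 hours at 37°C, supernatant IL-12p40 was measured by ELISA. Assays were run in triplicate, with standard deviation shown.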

[2] = biological target: Toll-like receptor 2 (Homo sapiens) (UniProt O60603); assay: Activation of human TLR2 expressed in HEK293 cells assessed as IL-8 secretion after 48 hrs by ELISA
[3] = biological target: Toll-like receptor 2 (Homo sapiens) (UniProt O60603); assay: Activation of human TLR2 expressed in HEK293 cells assessed as IL-8 secretion at 30 to 300 nM after 48 hrs by ELISA

Sequence of Toll-like receptor 2 (Homo sapiens) (O60603 whole entry): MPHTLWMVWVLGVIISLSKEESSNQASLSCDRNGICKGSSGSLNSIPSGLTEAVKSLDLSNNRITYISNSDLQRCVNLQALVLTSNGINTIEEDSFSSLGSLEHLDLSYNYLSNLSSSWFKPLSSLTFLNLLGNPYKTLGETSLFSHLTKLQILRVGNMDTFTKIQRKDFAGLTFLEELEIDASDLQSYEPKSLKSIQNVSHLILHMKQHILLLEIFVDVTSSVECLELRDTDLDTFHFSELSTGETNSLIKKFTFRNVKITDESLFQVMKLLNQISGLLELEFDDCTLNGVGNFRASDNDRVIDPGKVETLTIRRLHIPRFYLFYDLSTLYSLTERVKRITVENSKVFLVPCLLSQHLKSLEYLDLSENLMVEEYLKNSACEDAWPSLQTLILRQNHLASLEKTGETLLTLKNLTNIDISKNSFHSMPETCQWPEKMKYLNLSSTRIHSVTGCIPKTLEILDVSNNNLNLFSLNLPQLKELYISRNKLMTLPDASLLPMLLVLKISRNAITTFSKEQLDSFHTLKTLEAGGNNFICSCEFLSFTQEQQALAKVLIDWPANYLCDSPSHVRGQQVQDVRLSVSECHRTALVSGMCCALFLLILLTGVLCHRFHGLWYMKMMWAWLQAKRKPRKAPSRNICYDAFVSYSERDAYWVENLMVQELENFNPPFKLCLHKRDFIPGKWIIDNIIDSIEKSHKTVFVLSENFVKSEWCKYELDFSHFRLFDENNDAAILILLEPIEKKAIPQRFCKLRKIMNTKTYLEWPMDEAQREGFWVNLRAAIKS

SMILES: C#CC[C@H](NC(=O)[C@H](CSCC(COC(=O)CCCCCCCCCCCCCCC)OC(=O)CCCCCCCCCCCCCCC)NC(=O)NCCCCCCCCCCCCCC)C(=O)N[C@@H](CCCCN)C(=O)N[C@@H](CCCCN)C(=O)N[C@@H](CCCCN)C(=O)N[C@@H](CCCCN)C(N)=O (mixture of isomers)
- Activity [1]: Active
- Activity [2]: Dose-dependent effect

SMILES: C=CC[C@@H](NC(=O)[C@H](CSCC(COC(=O)CCCCCCCCCCCCCCC)OC(=O)CCCCCCCCCCCCCCC)NC(=O)NCCCCCCCCCCCCCC)C(=O)N[C@@H](CCCCN)C(=O)N[C@@H](CCCCN)C(=O)N[C@@H](CCCCN)C(=O)N[C@@H](CCCCN)C(N)=O (mixture of isomers)
- Activity [3]: inactive

SMILES: C=CC[C@H](NC(=O)[C@H](CSCC(COC(=O)CCCCCCCCCCCCCCC)OC(=O)CCCCCCCCCCCCCCC)NC(=O)NCCCCCCCCCCCCCC)C(=O)N[C@@H](CCCCN)C(=O)N[C@@H](CCCCN)C(=O)N[C@@H](CCCCN)C(=O)N[C@@H](CCCCN)C(N)=O (mixture of isomers)
- Activity [1]: Active
- Activity [2]: Dose-dependent effect

SMILES: CCCCCCCCCCCCCCCC(=O)OCC(CSC[C@H](NC(=O)NCCCCCCCCCCCCCC)C(=O)NCC(=O)N[C@@H](CCCCN)C(=O)N[C@@H](CCCCN)C(=O)N[C@@H](CCCCN)C(=O)N[C@@H](CCCCN)C(N)=O)OC(=O)CCCCCCCCCCCCCCC (mixture of isomers)
- Activity [2]: Dose-dependent effect

SMILES: CCCCCCCCCCCCCCCC(=O)OCC(CSC[C@H](NC(=O)NCCCCCCCCCCCCCC)C(=O)NCCC(=O)N[C@@H](CCCCN)C(=O)N[C@@H](CCCCN)C(=O)N[C@@H](CCCCN)C(=O)N[C@@H](CCCCN)C(N)=O)OC(=O)CCCCCCCCCCCCCCC (mixture of isomers)
- Activity [1]: inactive
- Activity [2]: Dose-dependent effect

SMILES: CCCCCCCCCCCCCCCC(=O)OCC(CSC[C@H](NC(=O)NCCCCCCCCCCCCCC)C(=O)NC[C@H](CCCCN)C(=O)N[C@@H](CCCCN)C(=O)N[C@@H](CCCCN)C(=O)N[C@@H](CCCCN)C(=O)N[C@@H](CCCCN)C(N)=O)OC(=O)CCCCCCCCCCCCCCC (mixture of isomers)
- Activity [1]: inactive
- Activity [3]: inactive

SMILES: CCCCCCCCCCCCCCCC(=O)OCC(CSC[C@H](NC(=O)NCCCCCCCCCCCCCC)C(=O)N[C@@H](C)C(=O)N[C@@H](CCCCN)C(=O)N[C@@H](CCCCN)C(=O)N[C@@H](CCCCN)C(=O)N[C@@H](CCCCN)C(N)=O)OC(=O)CCCCCCCCCCCCCCC (mixture of isomers)
- Activity [2]: Dose-dependent effect

SMILES: CCCCCCCCCCCCCCCC(=O)OCC(CSC[C@H](NC(=O)NCCCCCCCCCCCCCC)C(=O)N[C@@H](CC#N)C(=O)N[C@@H](CCCCN)C(=O)N[C@@H](CCCCN)C(=O)N[C@@H](CCCCN)C(=O)N[C@@H](CCCCN)C(N)=O)OC(=O)CCCCCCCCCCCCCCC (mixture of isomers)
- Activity [1]: Active
- Activity [2]: Dose-dependent effect

SMILES: CCCCCCCCCCCCCCCC(=O)OCC(CSC[C@H](NC(=O)NCCCCCCCCCCCCCC)C(=O)N[C@@H](CC(N)=O)C(=O)N[C@@H](CCCCN)C(=O)N[C@@H](CCCCN)C(=O)N[C@@H](CCCCN)C(=O)N[C@@H](CCCCN)C(N)=O)OC(=O)CCCCCCCCCCCCCCC (mixture of isomers)
- Activity [1]: Active
- Activity [2]: Dose-dependent effect

SMILES: CCCCCCCCCCCCCCCC(=O)OCC(CSC[C@H](NC(=O)NCCCCCCCCCCCCCC)C(=O)N[C@@H](CC)C(=O)N[C@@H](CCCCN)C(=O)N[C@@H](CCCCN)C(=O)N[C@@H](CCCCN)C(=O)N[C@@H](CCCCN)C(N)=O)OC(=O)CCCCCCCCCCCCCCC (mixture of isomers)
- Activity [1]: Active
- Activity [2]: Dose-dependent effect

SMILES: CCCCCCCCCCCCCCCC(=O)OCC(CSC[C@H](NC(=O)NCCCCCCCCCCCCCC)C(=O)N[C@@H](CCC)C(=O)N[C@@H](CCCCN)C(=O)N[C@@H](CCCCN)C(=O)N[C@@H](CCCCN)C(=O)N[C@@H](CCCCN)C(N)=O)OC(=O)CCCCCCCCCCCCCCC (mixture of isomers)
- Activity [1]: Active
- Activity [2]: Dose-dependent effect

SMILES: CCCCCCCCCCCCCCCC(=O)OCC(CSC[C@H](NC(=O)NCCCCCCCCCCCCCC)C(=O)N[C@@H](CCCC)C(=O)N[C@@H](CCCCN)C(=O)N[C@@H](CCCCN)C(=O)N[C@@H](CCCCN)C(=O)N[C@@H](CCCCN)C(N)=O)OC(=O)CCCCCCCCCCCCCCC (mixture of isomers)
- Activity [1]: Active
- Activity [2]: Dose-dependent effect

SMILES: CCCCCCCCCCCCCCCC(=O)OCC(CSC[C@H](NC(=O)NCCCCCCCCCCCCCC)C(=O)N[C@@H](CCN)C(=O)N[C@@H](CCCCN)C(=O)N[C@@H](CCCCN)C(=O)N[C@@H](CCCCN)C(=O)N[C@@H](CCCCN)C(N)=O)OC(=O)CCCCCCCCCCCCCCC (mixture of isomers)
- Activity [1]: Active
- Activity [2]: Dose-dependent effect

SMILES: CCCCCCCCCCCCCCCC(=O)OCC(CSC[C@H](NC(=O)NCCCCCCCCCCCCCC)C(=O)N[C@@H](CN)C(=O)N[C@@H](CCCCN)C(=O)N[C@@H](CCCCN)C(=O)N[C@@H](CCCCN)C(=O)N[C@@H](CCCCN)C(N)=O)OC(=O)CCCCCCCCCCCCCCC (mixture of isomers)
- Activity [1]: inactive
- Activity [2]: Dose-dependent effect

SMILES: CCCCCCCCCCCCCCCC(=O)OCC(CSC[C@H](NC(=O)NCCCCCCCCCCCCCC)C(=O)N[C@@H](CO)C(=O)N[C@@H](CCCCN)C(=O)N[C@@H](CCCCN)C(=O)N[C@@H](CCCCN)C(=O)N[C@@H](CCCCN)C(N)=O)OC(=O)CCCCCCCCCCCCCCC (mixture of isomers)
- Activity [1]: Active
- Activity [2]: Dose-dependent effect

SMILES: CCCCCCCCCCCCCCCC(=O)OCC(CSC[C@H](NC(=O)NCCCCCCCCCCCCCC)C(=O)N[C@@H](CS)C(=O)N[C@@H](CCCCN)C(=O)N[C@@H](CCCCN)C(=O)N[C@@H](CCCCN)C(=O)N[C@@H](CCCCN)C(N)=O)OC(=O)CCCCCCCCCCCCCCC (mixture of isomers)
- Activity [1]: inactive
- Activity [3]: inactive

SMILES: CCCCCCCCCCCCCCCC(=O)OCC(CSC[C@H](NC(=O)NCCCCCCCCCCCCCC)C(=O)N[C@@H](Cc1ccc2ccccc2c1)C(=O)N[C@@H](CCCCN)C(=O)N[C@@H](CCCCN)C(=O)N[C@@H](CCCCN)C(=O)N[C@@H](CCCCN)C(N)=O)OC(=O)CCCCCCCCCCCCCCC (mixture of isomers)
- Activity [1]: inactive
- Activity [3]: inactive

SMILES: CCCCCCCCCCCCCCCC(=O)OCC(CSC[C@H](NC(=O)NCCCCCCCCCCCCCC)C(=O)N[C@@H](Cc1ccccc1)C(=O)N[C@@H](CCCCN)C(=O)N[C@@H](CCCCN)C(=O)N[C@@H](CCCCN)C(=O)N[C@@H](CCCCN)C(N)=O)OC(=O)CCCCCCCCCCCCCCC (mixture of isomers)
- Activity [1]: inactive
- Activity [2]: Dose-dependent effect

SMILES: CCCCCCCCCCCCCCCC(=O)OCC(CSC[C@H](NC(=O)NCCCCCCCCCCCCCC)C(=O)N[C@@H](Cc1cccs1)C(=O)N[C@@H](CCCCN)C(=O)N[C@@H](CCCCN)C(=O)N[C@@H](CCCCN)C(=O)N[C@@H](CCCCN)C(N)=O)OC(=O)CCCCCCCCCCCCCCC (mixture of isomers)
- Activity [1]: inactive
- Activity [2]: Dose-dependent effect

SMILES: CCCCCCCCCCCCCCCC(=O)OCC(CSC[C@H](NC(=O)NCCCCCCCCCCCCCC)C(=O)N[C@H](C(=O)N[C@@H](CCCCN)C(=O)N[C@@H](CCCCN)C(=O)N[C@@H](CCCCN)C(=O)N[C@@H](CCCCN)C(N)=O)C(C)(C)S)OC(=O)CCCCCCCCCCCCCCC (mixture of isomers)
- Activity [1]: inactive
- Activity [2]: Dose-dependent effect

SMILES: CCCCCCCCCCCCCCCC(=O)OCC(CSC[C@H](NC(=O)NCCCCCCCCCCCCCC)C(=O)N[C@H](C(=O)N[C@@H](CCCCN)C(=O)N[C@@H](CCCCN)C(=O)N[C@@H](CCCCN)C(=O)N[C@@H](CCCCN)C(N)=O)c1cccs1)OC(=O)CCCCCCCCCCCCCCC (mixture of isomers)
- Activity [2]: Dose-dependent effect

SMILES: CCCCCCCCCCCCCCCC(=O)OCC(CSC[C@H](NC(=O)NCCCCCCCCCCCCCC)C(=O)N[C@H](CS)C(=O)N[C@@H](CCCCN)C(=O)N[C@@H](CCCCN)C(=O)N[C@@H](CCCCN)C(=O)N[C@@H](CCCCN)C(N)=O)OC(=O)CCCCCCCCCCCCCCC (mixture of isomers)
- Activity [1]: inactive
- Activity [3]: inactive
